Assay outcomes: PubChem, several laboratories
JMJD2C inh – inhibitors of human GASC-1 (JMJD2C) demethylase | Q9H3R0 | GST-JMJD2C(1-420) H3K9me3 demethylation, DELFIA europium | inhibition, % at 2.35 µM | hit rate 0.069% among 330,000 | AID 2099;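 active = more than half of a compound's replicate wells show inhibition beyond 50%, single wells judged on their own value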;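 also: signal counts dimethyl H3K9 product captured on neutravidin plate; 0% = median of DMSO wells and 100% = 0.3 times that DMSO median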
Target sequence (Q9H3R0 1-420 limits assumed): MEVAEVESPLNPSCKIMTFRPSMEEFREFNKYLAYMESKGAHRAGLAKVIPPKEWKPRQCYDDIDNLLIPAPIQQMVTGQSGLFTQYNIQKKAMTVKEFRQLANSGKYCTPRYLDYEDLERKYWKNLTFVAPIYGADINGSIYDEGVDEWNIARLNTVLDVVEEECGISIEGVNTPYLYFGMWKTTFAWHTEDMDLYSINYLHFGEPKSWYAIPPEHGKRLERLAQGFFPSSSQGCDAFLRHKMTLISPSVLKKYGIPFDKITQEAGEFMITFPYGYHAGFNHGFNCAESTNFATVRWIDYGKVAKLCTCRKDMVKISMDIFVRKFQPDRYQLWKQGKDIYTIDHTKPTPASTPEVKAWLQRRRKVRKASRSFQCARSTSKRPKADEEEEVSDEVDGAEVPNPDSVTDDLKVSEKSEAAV
NPR1 activator – GC-A (human) enzyme activation | activation, % at 10 µM | hit rate 0.14% among 370,000 | HEK293 GC-A cells, cGMP TR-FRET, EC30 ANP; 0% at EC30 ANP, 100% saturating ANP | P16066; in the data active = activation above about 40%
GC-B act – GC-B (human) receptor activation; P20594; HEK293-GC-B cells, CNP EC30, cGMP TR-FRET; 0% at EC30 CNP, 100% saturating CNP; activation, % at 10 µM; hit rate 0.11% among 370,000; AID 1920062;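 active = activation at 10 µM reaching about 35% in either raw or pattern-adjusted values, limit read from the data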
NR3A LBD binder – modulators (binders) of human NR3A ligand-binding domain | Tm shift relative to glycine control, % at 25 µM | hit rate 2.5% among 340,000 | NR3A LBD differential scanning fluorimetry, Tm shift; 0% = protein alone, 100% = glycine-bound protein | AID 1259313;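 active = melting temperature shift of at least 10% of the positive control shift, at one fixed dose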
aDG glyco act – alpha-DG glycosylation activation. Pro5-aDG cells, alpha-DG glycosylation AlphaScreen (IIH6); 0% Pro5, 100% B10-LARGE cell signal. activation, % at 10 µM. hit rate 0.22% among 360,000. AID 624168;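 active = activation of at least 8% versus controls, or a plate z-score of at least 8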;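 also: Pro5 are CHO cells carrying HIG-tagged alpha-DG that lacks glycosylation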
Hep lipid drop – modulators of hepatic lipid droplet formation | hit rate 0.4% among 240,000 | AID 1656 | AML12 mouse hepatocytes, oleate lipid droplets, BODIPY imaging | inhibition, % at 6.5 µM;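 active = lipid droplet intensity inhibited by at least 50%, with more than 500 cells counted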
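Assay system: AML12 mouse liver cells | Compound dosing: One dose, 6.5 µM compound | Read-out basis: Droplet intensity reduction, % inhibition | Measured by: Fluorescence imaging, 20x objective, two fields per well | Schedule: Overnight treatment with compound plus oleate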
An asterisk follows results filed as active; . = no result shown. This is a sample that favours compounds with a hit; in the whole collection about 3% have one here.

SMILES	JMJD2C inh	NPR1 activator	GC-B act	NR3A LBD binder	aDG glyco act	Hep lipid drop
COc1ccccc1CN(C)C(=O)C1CCCN(c2nc3ccccc3o2)C1 (stereo not drawn)	.	-0.1	-8.3	.	.	.
CN(C(=O)c1ccc(NC(=O)Cc2ccc(NC(=O)C3CCN(S(=O)(=O)c4cccc([N+](=O)[O-])c4)CC3)cc2)cc1)C1CCCC1	.	-1.5	0.0	10.0*	0.1	.
Cc1nc(NC(=O)c2ccco2)sc1C(=O)Nc1ccc(Br)cc1	-22.6	.	.	15.3*	0.6	.
CCCCOCC1CN(CCCC)S(=O)(=O)c2c(Oc3ccc(C)cc3)cccc2O1 (stereo not drawn)	.	0.0	0.8	.	.	.
O=C1NC(=S)SC1=Cc1cc(Br)ccc1O	.	5.0	-1.6	30.7*	-0.1	.
CCN(CC)S(=O)(=O)c1ccc(N/N=C/c2ccccc2OCC(=O)O)c([N+](=O)[O-])c1	9.8	0.3	3.8	-5.9	-0.2	4.5
CCOc1ccc2nc(NC(=O)/C=C/c3ccc4c(c3)OCO4)sc2c1	0.4	3.7	3.1	34.6*	0.1	3.7
Cc1n[nH]c(C)c1S(=O)(=O)NCCc1ccccc1	.	1.7	9.8	.	.	.
Cc1cc(=O)[nH]c(SCC(=O)Nc2ncc(S(=O)(=O)c3ccc([N+](=O)[O-])cc3)s2)n1	41.8	-0.7	1.8	-3.1	0.3	-6.1
O=C(Nc1nc(-c2ccccc2)cs1)c1cccc([N+](=O)[O-])c1	2.8	0.8	-0.3	24.4*	-0.4	.
CCN1CCCC1CNC(=O)Cn1nc(C)n2nc(-c3ccccc3)cc2c1=O (stereo not drawn)	-3.3	5.7	-1.9	0.5	0.0	-27.1
O=C(Nc1nc2c(Cl)cccc2s1)C1CC1	3.5	36.8	-0.6	-0.1	-0.1	-12.9
CCc1ccc(CNC(=O)c2ccc(OC)c(OC3CCN(C(C)C)CC3)c2)nc1	-2.2	-1.9	-0.9	13.1*	-0.2	-7.3
CN1CCN(CC(=O)Nc2nc(-c3ccccc3)cs2)CC1	-0.8	5.9	2.9	13.1*	0.0	.
CCCNc1c(NS(=O)(=O)c2ccc(C)c(C)c2)c(=O)oc2ccccc12	-8.0	-4.7	-2.5	3.3	0.0	5.3
CCC/C=C/c1ccc(CN2C(CC(C)C)C(=O)N(Cc3cn(CCOCOC)nn3)CCS2(=O)=O)cc1 (stereo not drawn)	.	-1.3	-1.0	.	0.2	.
C#CCOCCOCCOCCNc1nc(N2CCN(C(=O)[C@H]([C@@H](C)CC)n3cc([C@@H](N)Cc4ccc(O)cc4)nn3)CC2)nc(N2CCN(C(=O)[C@H]([C@@H](C)CC)n3cc([C@@H](N)CC(C)C)nn3)CC2)n1	-13.0	1.3	5.2	-1.2	-0.1	-1.2
COc1ccc(/C=C/C(=O)Nc2ccc(S(=O)(=O)N3CCOCC3)cc2)c(OC)c1	.	-3.2	0.3	25.0*	0.2	.
CCOC(=O)C1=C(C)Nc2sc(C(=O)c3ccc(F)cc3)c(N)c2C1c1ccc(C(=O)OC)cc1 (stereo not drawn)	-5.9	-15.3	-4.9	13.1*	0.8	4.3
COc1cccc(N)c1	.	6.1	8.5	.	.	.
Cc1c(Cc2ccccc2)c(=O)oc2c(O)c(O)ccc12	-7.7	7.6	-8.6	10.1*	0.6	2.2
CCOc1ccc(CCNC(=O)C2CCCCC2)cc1OCC	.	-1.6	1.6	.	.	.
Cc1ccc(/C=C2/CNC/C(=C/c3ccc(C)cc3)C2=O)cc1	.	7.4	-4.6	30.8*	-0.2	.
O=C(Nc1ccc(NC(=S)NC(=O)c2ccccc2F)cc1)c1cccs1	-10.6	-3.3	-3.0	19.5*	0.1	27.9
O=C(Cn1nnc(-c2ccccc2F)n1)OCC(=O)c1ccccc1	0.4	4.5	-2.5	1.2	0.3	-6.2
SMILES	JMJD2C inh	NPR1 activator	GC-B act	NR3A LBD binder	aDG glyco act	Hep lipid drop
COc1ccc(NC(=O)c2ccccc2F)cc1Cl	5.3	9.7	-3.2	30.1*	-0.2	0.3
CC1CCN(c2ccc(NC(=O)c3ccc(Br)o3)cc2)CC1	7.0	4.3	0.2	30.5*	0.1	-7.8
COC(=O)C1CN(Cc2cn(CCOC(C)=O)nn2)CCS(=O)(=O)N1Cc1ccc(F)cc1 (stereo not drawn)	.	2.2	3.5	.	.	.
O=C(/C=C/c1cccc([N+](=O)[O-])c1)Nc1cccc(NC(=O)c2ccco2)c1	7.9	10.9	1.2	26.7*	0.4	10.1
O=S(=O)(c1ccc(NC(=S)Nc2ccc(OC(F)F)cc2)cc1)N1CCOCC1	5.3	4.8	3.1	26.1*	-0.1	-0.1
Cc1cc(Br)c2nc(-c3cccc(Br)c3)c(Cc3cccc(Cl)c3)n2c1	.	-1.8	-2.2	.	.	.
N#C/C(=C/c1ccc(O)c(O)c1)c1nc2ccccc2[nH]1	2.2	-3.1	-6.9	19.1*	-0.4	-1.4
COC(=O)[C@H]1C[C@@]2(C)c3ccccc3N(S(=O)(=O)c3ccccc3)[C@H]2N1	.	2.3	6.5	.	.	.
Cc1cc(C)c(C#N)c(SCCS(=O)(=O)c2ccc(Cl)cc2)n1	1.1	-6.0	-2.9	0.4	-0.1	-1.0
O=C(NNC(=O)C12CC3CC(CC(C3)C1)C2)c1csc(N2CCOCC2)n1	-19.1	7.1	1.2	3.0	-0.2	.
O=C(Cn1c(=O)oc2ccccc21)Nc1nc(-c2ccc(Br)cc2)cs1	3.0	11.2	-3.0	14.6*	-0.1	2.0
O=C(OCc1ccccc1)N1Cc2ccnnc2CC1c1ccccc1-c1ccc(C(F)(F)F)cc1 (stereo not drawn)	.	-14.7	-11.1	.	.	.
CCOc1ccc(/C=N/Nc2ccc(C(F)(F)F)cc2[N+](=O)[O-])cc1O	-20.8	-1.8	-3.4	-0.6	-0.4	74.1*
O=C(N/N=C/c1ccc(-c2ccc([N+](=O)[O-])cc2)o1)[C@H]1C[C@@H]1c1ccccc1	3.1	20.3	8.4	8.3	-0.2	14.7
Cc1ccc2sc(NC(=O)C3CC3)nc2c1C	22.4	55.3*	0.0	6.6	-0.3	3.8
CCO/C=N/Nc1nc(C(F)(F)F)nc2c1cnn2Cc1ccccc1	-6.1	-6.1	-2.9	13.1*	-0.2	-10.3
Cc1cc(C(=O)N2CCN(S(=O)(=O)c3ccc(C)c(C)c3)CC2)no1	.	1.0	1.2	52.7*	-0.1	.
CSc1ccc(S(=O)(=O)Nc2ccc(NC(C)=O)cc2)cc1	-4.7	-2.5	-0.7	4.6	0.0	18.2
CCCc1nnc(NC(=O)C23CC4CC(CC(C4)C2)C3)s1	-6.3	-7.6	-1.5	0.9	0.0	0.8
O=S(=O)(c1ccccc1)c1cnc(-c2ccccc2)nc1N1CCCC1	3.6	1.8	-3.8	-0.9	0.4	10.0
COCCCNC(=O)C[C@H]1C[C@@]2(C(=O)OC)C(=C[C@H](C(C)C)O[C@@H]2C2CC2)N(CCc2ccc(OC)c(OC)c2)C1=O	.	0.1	6.2	.	.	.
CC(C)(C)c1ccc(/C=C2\Oc3cc(O)ccc3C2=O)cc1	6.1	8.3	-0.8	16.8*	0.3	18.1
